For data set [1], the target named is Beta-1 adrenergic receptor (Homo sapiens, UniProt P08588). Kind of data set: Agonist activity at human beta1-adrenergic receptor expressed in CHO cells assessed as increase of cAMP level after 30 mins. The format is functional, cell-based. Put shortly: (§1)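 Stably transfected CHO cells expressing human β1, β2 or β3 or marmoset β3 receptor were grown in Ham's F-12 with 10% FBS and geneticin, seeded at 2×10⁴ cells/well and grown about 20 h. Cells spent 15 min serum-free, then 30 min with compound in medium containing HEPES and isobutylmethylxanthine. Lysate cAMP was measured by kit. […] EC50 is the half-maximal concentration for each compound.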

The test system of data set [2] is Rattus norvegicus. Kind of data set: Cardiotoxicity in anesthetized Sprague-Dawley rat assessed as increase in mean blood pressure at 3 mg/kg, iv measured for 30 mins relative to control. In kind it is toxicity, organism-based. The following applies: in vivo, 0.5 h. Put shortly:
(§2)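 Male Sprague-Dawley rats (200-300 g) were anesthetized with sodium pentobarbital (50 mg/kg i.p. plus 25 mg/kg s.c.). The compound was injected via the cannulated left femoral vein once BP and HR were stable, and HR and MBP were recorded for 30 min. Results are the maximum % increase or decrease from baseline, as mean ± SEM. Where given, silodosin (0.01 mg/kg iv) preceded the compound.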

Data set [3] concerns Rattus norvegicus. Kind of data set: Cardiotoxicity in anesthetized Sprague-Dawley rat assessed as decrease in heart rate at 3 mg/kg, iv measured for 30 mins relative to control. The format is toxicity, organism-based. Further details: scale not given: the % may be the effect or the level left. The following applies: in vivo, 0.5 h. Put shortly:
as §2

Data set [4] is filed under the species Homo sapiens. Kind of data set: Selectivity ratio of EC50 for human alpha1A-adrenergic receptor to EC50 for human beta3-adrenergic receptor.
Data set [5] concerns the target T1, Beta-3 adrenergic receptor (Homo sapiens, UniProt P13945). Kind of data set: Intrinsic activity at human beta3-adrenergic receptor expressed in CHO cells assessed as increase of cAMP level after 30 mins relative to isoproterenol. The format is functional, cell-based. Put shortly:
as §1
A general note: Changes in cAMP serve as a functional read-out for many G protein-coupled receptors.
Target sequence in this assay (P13945 whole entry, looked up): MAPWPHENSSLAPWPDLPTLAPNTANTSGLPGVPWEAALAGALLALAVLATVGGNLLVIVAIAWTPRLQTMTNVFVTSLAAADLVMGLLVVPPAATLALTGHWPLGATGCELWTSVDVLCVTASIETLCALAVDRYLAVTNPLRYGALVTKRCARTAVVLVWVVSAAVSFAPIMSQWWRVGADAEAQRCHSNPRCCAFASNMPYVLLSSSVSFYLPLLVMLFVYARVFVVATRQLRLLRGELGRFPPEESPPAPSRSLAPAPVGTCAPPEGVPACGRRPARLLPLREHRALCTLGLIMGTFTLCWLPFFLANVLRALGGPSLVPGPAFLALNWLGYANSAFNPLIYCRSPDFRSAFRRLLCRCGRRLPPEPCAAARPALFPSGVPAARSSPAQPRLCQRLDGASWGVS

In data set [6] the target is T1, Beta-3 adrenergic receptor. Kind of data set: Agonist activity at human recombinant beta3-adrenergic receptor expressed in CHO cells assessed as increase of cAMP level after 30 mins. The format is functional, cell-based.
Target sequence in this assay (P13945 whole entry): as the sequence (P13945 whole entry, looked up) above
In data set [7] the target is Beta-2 adrenergic receptor (Homo sapiens, UniProt P07550). Kind of data set: Agonist activity at human beta2-adrenergic receptor expressed in CHO cells assessed as increase of cAMP level after 30 mins. The format is functional, cell-based. Put shortly: as §1
Data set [8] deals with Rattus norvegicus. Kind of data set: Cardiotoxicity in anesthetized Sprague-Dawley rat assessed as decrease in mean blood pressure at 3 mg/kg, iv measured for 30 mins relative to control. The format is toxicity, organism-based. The arrangement: scale not given: the % may be the effect or the level left. The conditions noted are these: in vivo, 0.5 h. Put shortly: as §2
Data set [9] has as its target T2, Alpha-1A adrenergic receptor (Homo sapiens) (UniProt P35348).
T2 sequence (whole entry): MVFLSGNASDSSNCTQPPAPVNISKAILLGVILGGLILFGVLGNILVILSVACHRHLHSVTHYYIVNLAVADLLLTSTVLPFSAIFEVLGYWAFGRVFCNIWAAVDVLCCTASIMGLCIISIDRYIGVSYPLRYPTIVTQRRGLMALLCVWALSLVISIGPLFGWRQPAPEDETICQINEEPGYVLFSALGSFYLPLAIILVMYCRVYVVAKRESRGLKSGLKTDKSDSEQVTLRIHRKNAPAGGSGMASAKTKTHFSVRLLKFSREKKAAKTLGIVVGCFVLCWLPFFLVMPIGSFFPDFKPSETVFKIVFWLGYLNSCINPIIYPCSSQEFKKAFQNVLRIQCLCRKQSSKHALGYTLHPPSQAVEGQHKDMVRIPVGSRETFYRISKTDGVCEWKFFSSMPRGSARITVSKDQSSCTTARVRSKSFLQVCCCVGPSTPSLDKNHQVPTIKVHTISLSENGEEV
Kind of data set: Intrinsic activity at human alpha1A-adrenergic receptor expressed in HEK293 cells assessed as calcium flux by fluorescence assay relative to norepinephrine. In kind it is functional, cell-based.

Data set [10] deals with Rattus norvegicus. Kind of data set: Cardiotoxicity in anesthetized Sprague-Dawley rat assessed as increase in heart rate at 3 mg/kg, iv measured for 30 mins relative to control. The conditions noted are these: in vivo, 0.5 h. In kind it is toxicity, organism-based. Put shortly:
as §2

In data set [11] the target is T3, Alpha-1A adrenergic receptor (Homo sapiens, UniProt P35348).
T3 sequence (P35348 whole entry): T2 sequence (whole entry)
Kind of data set: Agonist activity at human alpha1A-adrenergic receptor expressed in HEK293 cells assessed as calcium flux by fluorescence assay. The format is functional, cell-based. For orientation: Calcium assays in cells follow changes in intracellular calcium, usually with a dye or a luminescent sensor.

The species named for data set [12] is Callithrix jacchus. Kind of data set: Agonist activity at beta3-adrenergic receptor in isolated marmoset urinary bladder smooth muscle assessed as reduction of KCl-induced muscle contraction. The format is tissue-based. Summed up:
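Marmosets anesthetized with ketamine hydrochloride (15 mg/kg, i.m.) and exsanguinated. Bladder body strips (about 10-15 mm × 2-5 mm) were held in Krebs-Henseleit gassed with 95% O2/5% CO2 at 37 °C under 1 g resting tension and equilibrated over 30 min. Tension was recorded isometrically. After the top concentration, papaverine (final 10⁻⁴ mol/L) set each strip's maximum relaxation.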

Data set [13] deals with Beta-3 adrenergic receptor (Rattus norvegicus) (UniProt P26255). Kind of data set: Intrinsic activity at rat beta3-adrenergic receptor relative to isoproterenol.
Data set [14] is described as follows: Agonist activity at marmoset beta3-adrenergic receptor. Further details: species or system Callithrix jacchus. Put shortly: as §1
For data set [15], the species on record is Callithrix jacchus. Kind of data set: Agonist activity at marmoset beta3-adrenergic receptor relative to isoproterenol. Put shortly: as §1
The target in data set [16] is Beta-3 adrenergic receptor (Rattus norvegicus, UniProt P26255). Kind of data set: Agonist activity at rat beta3-adrenergic receptor.

SMILES strings stand for the structures. Active and inactive are the calls of the source. The calls are words filed in the database; no cut-off is given here. Bounds are passed on as bounds.

Chain of Beta-1 adrenergic receptor (P08588 whole entry): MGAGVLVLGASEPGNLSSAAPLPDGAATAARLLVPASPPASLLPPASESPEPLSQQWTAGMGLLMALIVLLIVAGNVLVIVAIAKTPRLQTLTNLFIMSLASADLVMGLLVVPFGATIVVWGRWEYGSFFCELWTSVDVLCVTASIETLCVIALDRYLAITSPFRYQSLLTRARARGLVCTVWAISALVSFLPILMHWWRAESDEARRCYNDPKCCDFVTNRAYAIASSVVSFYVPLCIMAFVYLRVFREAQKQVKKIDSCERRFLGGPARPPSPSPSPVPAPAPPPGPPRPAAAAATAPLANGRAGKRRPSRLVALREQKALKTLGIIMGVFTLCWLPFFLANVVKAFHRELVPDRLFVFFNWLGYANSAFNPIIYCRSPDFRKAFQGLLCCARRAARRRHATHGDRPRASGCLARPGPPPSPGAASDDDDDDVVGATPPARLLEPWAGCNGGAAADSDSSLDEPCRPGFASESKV
Chain of Beta-2 adrenergic receptor (P07550 whole entry): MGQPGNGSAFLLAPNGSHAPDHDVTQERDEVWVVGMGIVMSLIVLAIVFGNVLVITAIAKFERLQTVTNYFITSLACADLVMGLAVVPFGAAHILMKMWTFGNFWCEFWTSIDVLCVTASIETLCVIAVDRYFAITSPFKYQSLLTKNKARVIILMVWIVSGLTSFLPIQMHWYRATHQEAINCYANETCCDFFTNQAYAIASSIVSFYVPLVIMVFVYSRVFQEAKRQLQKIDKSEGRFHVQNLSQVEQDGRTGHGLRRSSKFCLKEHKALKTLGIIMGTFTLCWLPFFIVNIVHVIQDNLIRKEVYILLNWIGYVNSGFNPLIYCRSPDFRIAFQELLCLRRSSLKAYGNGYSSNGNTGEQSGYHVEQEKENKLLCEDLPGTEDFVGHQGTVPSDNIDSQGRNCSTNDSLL
Chain of Beta-3 adrenergic receptor (Rattus norvegicus, UniProt P26255) (P26255 whole entry): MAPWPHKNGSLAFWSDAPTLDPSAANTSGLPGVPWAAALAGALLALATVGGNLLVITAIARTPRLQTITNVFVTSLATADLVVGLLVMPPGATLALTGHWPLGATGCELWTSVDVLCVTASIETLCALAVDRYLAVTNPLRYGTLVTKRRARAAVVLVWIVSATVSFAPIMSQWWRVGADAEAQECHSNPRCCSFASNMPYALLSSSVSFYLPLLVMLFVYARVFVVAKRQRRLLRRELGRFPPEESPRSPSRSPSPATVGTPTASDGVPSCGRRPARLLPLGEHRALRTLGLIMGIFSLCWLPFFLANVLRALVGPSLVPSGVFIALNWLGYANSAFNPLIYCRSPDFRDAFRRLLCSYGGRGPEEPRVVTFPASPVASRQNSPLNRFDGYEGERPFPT
Chain of Beta-3 adrenergic receptor (Rattus norvegicus) (P26255 whole entry): as above

Take `CCc1n[nH]c2cc(OCCNC[C@H](O)c3cccc(NS(C)(=O)=O)c3)ccc12`: the EC50 – broadly, the midpoint of the concentration-response curve – is greater than 10000 nM in data set [1], 14 nM in data set [6] and greater than 10000 nM in data set [7]. Besides, the Activity in [2] is 3.1%; in data set [3], 1.6%; in data set [8], 10.8%; in [10] it was 9.6%. The Ratio EC50 in [4] turned out to be 61. Also, the Intrinsic activity in data set [5] turned out to be 78%; in data set [9], 31%.

Regarding `CS(=O)(=O)Nc1cccc([C@@H](O)CNCCOc2ccc3c(C4CC4)n[nH]c3c2)c1`, the EC50 in data set [1] is greater than 10000 nM; in data set [11], 1550 nM; in data set [6] it was 17 nM; in data set [7] it was greater than 10000 nM. In addition, the Activity in [2] was 2.7%; in [3], 3.3%; in data set [8], 11%; in [10], 5.7%. In addition, the Ratio EC50 in data set [4] is 91. Also, the Intrinsic activity was 72% in data set [5] and 19% in data set [9].

Consider `CC(C)c1n[nH]c2cc(OCCNC[C@H](O)c3cccc(NS(C)(=O)=O)c3)ccc12`, for which the concentration for a half-maximal effect (EC50) in [1] was greater than 10000 nM; in data set [11], greater than 10000 nM; in data set [14] it was 15 nM; in data set [6], 13 nM; in data set [7], greater than 10000 nM; in [16], 535 nM. In addition, in data set [12], the result was Active. For the same molecule, the Activity in data set [2] was determined as 4.7%; in data set [3], 1.8%; in data set [8] it was 7.6%; in [10], 3.3%. In [4], the Ratio EC50 was greater than 769. For the same molecule, the Intrinsic activity in data set [5] stood at 69%; in data set [13] it was 95%; in data set [15], 75%; in [9], 9.1%.

Turning to `COc1n[nH]c2cc(OCCNC[C@H](O)c3cccc(NS(C)(=O)=O)c3)ccc12`, the EC50 in [11] turned out to be 252 nM; in [6], 40 nM. Also, in [4], the Ratio EC50 stood at 6.3. For the same molecule, the Intrinsic activity in [5] came to 70%; in data set [9], 60%.

As for `CC(C)(C)c1n[nH]c2cc(OCCNC[C@H](O)c3cccc(NS(C)(=O)=O)c3)ccc12`, the EC50 in data set [11] was greater than 10000 nM; in [6], 338 nM. Moreover, the Ratio EC50 in data set [4] is greater than 30. In addition, the results for the Intrinsic activity in data set [5] and in data set [9] were 62% and 19%, respectively.

In the case of `CS(=O)(=O)Nc1cccc([C@@H](O)CNCCOc2ccc3c(C4CCC4)n[nH]c3c2)c1`, the figures for the EC50 in [11] and in data set [6] were greater than 10000 nM and 66 nM, respectively. Further, the Ratio EC50 in data set [4] is greater than 151. Besides, the Intrinsic activity came out at 68% in data set [5] and 4% in [9].

As for `CS(=O)(=O)Nc1cccc([C@@H](O)CNCCOc2ccc3c(Cl)n[nH]c3c2)c1`, the EC50 in data set [11] was 61 nM; in [6], 43 nM. In addition, the Ratio EC50 in data set [4] turned out to be 1.4. In addition, the results for the Intrinsic activity in data set [5] and in data set [9] were 89% and 91%, respectively.

Turning to `Nc1nc(CC(=O)Nc2ccc(CCNC[C@H](O)c3ccccc3)cc2)cs1` [MIRABEGRON], the Activity is listed as 3.5% in data set [2], 38.3% in data set [8] and 10% in data set [10].

Turning to `CCOc1n[nH]c2cc(OCCNC[C@H](O)c3cccc(NS(C)(=O)=O)c3)ccc12`, the EC50 in data set [11] was determined as 277 nM; in [6], 71 nM. For the same molecule, the Ratio EC50 in [4] was 3.9. Moreover, the Intrinsic activity in data set [5] was determined as 69%; in data set [9], 59%.

In the case of `CS(=O)(=O)Nc1cccc([C@@H](O)CNCCOc2ccc3c(C(F)(F)F)n[nH]c3c2)c1`, the EC50 in data set [11] was determined as 812 nM; in data set [6], 64 nM. In data set [4], the Ratio EC50 was 13. For the same molecule, the Intrinsic activity in data set [5] amounted to 86%; in [9], 31%.

For `CS(=O)(=O)Nc1cccc([C@@H](O)CNCCOc2ccc3c(CO)n[nH]c3c2)c1`, the results for the EC50 in data set [11] and in data set [6] were 33 nM and 111 nM, respectively.

For the molecule `CS(=O)(=O)Nc1cccc([C@@H](O)CNCCOc2ccc3c(-c4ccccc4)n[nH]c3c2)c1`, the EC50 in [11] and in [6] was greater than 10000 nM throughout. The Intrinsic activity is 29% in data set [5] and 6% in data set [9].

The values above are taken from ChEMBL document CHEMBL3600378 (J Med Chem, 2015).
